Data set [1] deals with MDA-MB-435. Nature of the data set: Relative fold, IC50 in absence to presence of 1,13-bis[4'-((5,7-dihydroxy)-4H-chromen-4-on-2-yl)phenyl]-1,4,7,10,13-pentaoxatridecane in multidrug resistant MDA435/LCC6 cells. Format: functional, Homo sapiens. Summed up: (§1)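 Resistant breast cells seeded 2000/well, allowed 24 h attachment, then exposed to anticancer-drug concentration series with or without 5 µM modulator for 4 days. MTS/PMS read at 490 nm after 2 h. IC50 from dose-response curves relative to 0.05% DMSO controls. RF = IC50 without modulator divided by IC50 with modulator.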

Data set [2] deals with MDA-MB-435. Put plainly: Antiproliferative activity against multidrug resistant MDA435/LCC6 cells in presence of 5 uM 1,13-bis[4'-((5,7-dihydroxy)-4H-chromen-4-on-2-yl)phenyl]-1,4,7,10,13-pentaoxatridecane by ELISA. It is filed as functional, cell-based. The settings on record: Homo sapiens. Summed up: as §1
Data set [3] deals with MDA-MB-435. Nature of the data set: Antiproliferative activity against MDA435/LCC6 cells by ELISA. Format: functional, cell-based. The following applies: Homo sapiens. Background: An ELISA detects its analyte on a solid surface through an enzyme-linked reagent.
The test system of data set [4] is P388. Nature of the data set: Relative fold, IC50 in absence to presence of 1,13-bis[4'-((5,7-dihydroxy)-4H-chromen-4-on-2-yl)phenyl]-1,4,7,10,13-pentaoxatridecane in multidrug resistant P388 cells. It is filed as functional, Mus musculus. Summed up: (§2)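 P388/ADR cells seeded 5000/well in RPMI 1640 with 10% FBS, given drug concentration series with or without 5 µM modulator for 3 days. MTS/PMS added for 2 h at 37 °C, absorbance at 490 nm. IC50 from dose-response curves versus 0.05% DMSO controls. RF = IC50 without modulator / IC50 with modulator.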

Data set [5] relates to P388. Nature of the data set: Antiproliferative activity against P388 cells by ELISA. The following applies: Mus musculus. It is filed as functional, cell-based. Summed up:
(§3)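 MTS/PMS proliferation assay: cells seeded 5000/well in RPMI 1640 with 10% FBS and penicillin/streptomycin at 37 °C, 5% CO2. Drug series added and cells grown 3 days. MTS/PMS added for 2 h at 37 °C, absorbance read at 490 nm. Survival relative to DMSO (0.05%) controls; IC50 from dose-response curves, at least triplicate.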

The subject of data set [6] is P388/ADR. Nature of the data set: Antiproliferative activity against adriamycin resistant P388 cells by ELISA. The following applies: Mus musculus. It is filed as functional, cell-based. Summed up:
as §3

In data set [7] the test system is P388/ADR. Put plainly: Antiproliferative activity against adriamycin resistant P388 cells in presence of 5 uM verapamil by ELISA. Format: functional, cell-based. The settings on record: Mus musculus. Summed up: as §2
Data set [8] has as its system P388/ADR. Put plainly: Antiproliferative activity against adriamycin resistant P388 cells in presence of 5 uM 1,13-bis[4'-((5,7-dihydroxy)-4H-chromen-4-on-2-yl)phenyl]-1,4,7,10,13-pentaoxatridecane by ELISA. It is filed as functional, cell-based. The settings on record: Mus musculus. Summed up: as §2
The subject of data set [9] is MDA-MB-435. Put plainly: Antiproliferative activity against multidrug resistant MDA435/LCC6 cells by ELISA. Format: functional, cell-based. The following applies: Homo sapiens. Summed up:
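MTS/PMS proliferation assay: cells seeded 2000/well, drugs added after 24 h attachment, growth 4 days in DMEM with 10% FBS at 37 °C, 5% CO2. MTS/PMS added for 2 h, absorbance read at 490 nm. Survival is taken relative to DMSO (0.05%) controls. IC50 is read from dose-response curves, at least triplicate, repeated twice.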

Data set [10] concerns P388. Nature of the data set: Relative fold, IC50 in absence to presence of verapamil in multidrug resistant P388 cells. Format: functional, Mus musculus. Summed up: as §2
The target of data set [11] is T1, ATP-dependent translocase ABCB1 (Homo sapiens, UniProt P08183). Nature of the data set: Increase in VP-induced ATPase activity in human P-gp membrane measured as fold over the basal level in presence of 5 mM MgATP at 100 uM. It is filed as functional, cell membranes. Summed up:
(§4)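 Human P-gp membrane (25 µg) incubated at 37 °C with compound (100 µM), verapamil (100 µM), both, Na3VO4 (100 µM) or 0.1% DMSO. Reaction started with 5 mM MgATP, run 40 min at 37 °C. Remaining ATP detected by luciferase luminescence after 20 min at room temperature. Activity is the luminescence drop versus vanadate-treated samples.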

Data set [12] concerns P388/ADR. Nature of the data set: Reversal potency of DOX resistance in P388 ADR cells by MTS assay. Format: functional, cell-based. The settings on record: Mus musculus. Summed up: (§5)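 P388/ADR cells: DOX or daunorubicin IC50 by 3-day MTS assay (A490) with modulator at 0–10 µM. Concentration dependence of IC50 used to gauge reversal potency. Typical experiment in triplicate.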
For orientation: Tetrazolium assays rely on reduction of a dye to a coloured formazan, in cell work by metabolically active cells.

The test system of data set [13] is MDA-MB-435. Put plainly: Reversal of mitoxantrone resistance in multidrug resistant LCC6 cells by MTS assay. It is filed as functional, cell-based. The following applies: Homo sapiens. Summed up: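 MDA435/LCC6 MDR cells in DMEM with 10% FBS, 2000 cells/well, allowed to attach for 24 h. Anticancer drug was added in serial concentrations with or without modulator (dimers 5 µM, monomers 10 µM; 0.05% DMSO solvent control), then grown for 4 days at 37 °C, 5% CO2. MTS/PMS was added for 2 h and A490 read. Survival was taken relative to DMSO controls; IC60 for DOX, IC50 for the others; triplicate.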

Data set [14] concerns P388/ADR. Put plainly: Reversal of mitoxantrone resistance in adriamycin resistant P388 cells by MTS assay. Format: functional, cell-based. The following applies: Mus musculus. Summed up:
(§6)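 P388/ADR cells in RPMI 1640 with 10% FBS and penicillin/streptomycin, 5000 cells/well. Serial drug concentrations were given with or without modulator (dimers 5 µM, monomers 10 µM; 0.05% DMSO control) and cells grown for 3 days at 37 °C. Read-out was MTS/PMS for 2 h, then A490. IC50 was taken from dose-response curves relative to solvent control; triplicate wells.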

Data set [15] deals with P388/ADR. Nature of the data set: Reversal of daunorubicin resistance in P388 ADR cells by MTS assay at 5 uM. Format: functional, cell-based. The settings on record: Mus musculus. Summed up: as §6
The subject of data set [16] is P388/ADR. Nature of the data set: Reversal of DOX resistance in P388 ADR cells by MTS assay at 5 uM. The settings on record: Mus musculus. It is filed as functional, cell-based. Summed up: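 P388/ADR cells: 3-day MTS assay of DOX dose-response with modulator at 5 µM, or 10 µM for monomers. Verapamil 5 µM and 0.05% DMSO as controls. IC50 from curves, triplicate points, mean ± SD of three independent experiments.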

Data set [17] deals with MDA-MB-435. Nature of the data set: Effect on P-gp-mediated drug efflux in multidrug resistant MDA435/LCC6 cells assessed as relative fold in intracellular DOX accumulation at 10 uM. Format: functional, Homo sapiens. Summed up:
(§7)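 Resistant MDA435/LCC6 cells grown to confluence, preincubated 30 min at 37 °C in fresh DMEM with modulator (0–20 µM), then DOX added (final 20 µM) for 2 h at 37 °C. Cells trypsinized, washed in cold PBS, lysed in 0.3 N HCl/50% ethanol, sonicated, centrifuged. Supernatant fluorescence read at ex 470/em 585 nm. Mean ± SD of three independent experiments.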

The target in data set [18] is T1, ATP-dependent translocase ABCB1. Put plainly: Increase in ATPase activity in human P-gp membrane measured as fold over the basal level in presence of 5 mM MgATP at 100 uM. It is filed as functional, cell membranes. Summed up:
as §4

The test system of data set [19] is MDA-MB-435. Nature of the data set: Effect on P-gp-mediated drug efflux in multidrug resistant MDA435/LCC6 cells assessed as intracellular DOX accumulation at 0 to 10 uM. Format: functional, Homo sapiens. Summed up: as §7
Data set [20] deals with MDA-MB-435. Put plainly: Reversal of cisplatin resistance in multidrug resistant MDA435/LCC6 cells by MTS assay. It is filed as functional, cell-based. The settings on record: Homo sapiens.
Data set [21] has as its system MDA-MB-435. Put plainly: Cytotoxicity against MDA435/LCC6 cells at 5 uM. Format: functional, cell-based. The following applies: Homo sapiens.
Data set [22] has as its system P388. Put plainly: Effect on P-gp-mediated drug efflux in P388 cells assessed as DOX accumulation after 30 mins. The following applies: Mus musculus.
Data set [23] relates to MDA-MB-435. Nature of the data set: Reversal of vinblastine resistance in multidrug resistant MDA435/LCC6 cells by MTS assay. Format: functional, cell-based. The following applies: Homo sapiens. Summed up: (§8)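 Resistant MDA435/LCC6 cells, 4-day MTS assay of paclitaxel or vinblastine dose-response with dimers at 5 µM or monomers at 10 µM. Verapamil 5 µM as positive control, DMSO 0.05% as solvent control. IC50 from curves, triplicate, some repeated three times and averaged.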

Data set [24] relates to MDA-MB-435. Nature of the data set: Reversal of paclitaxel resistance in multidrug resistant MDA435/LCC6 cells by MTS assay. The following applies: Homo sapiens. It is filed as functional, cell-based. Summed up: as §8
Data set [25] deals with P388/ADR. Nature of the data set: Effect on P-gp-mediated drug efflux in adriamycin drug resistant P388 cells assessed as DOX accumulation after 30 mins. The following applies: Mus musculus.
For data set [26], the system named is MDA-MB-435. Put plainly: Reversal potency of vinblastine resistance in multidrug resistant MDA435/LCC6 cells by MTS assay. Format: functional. The following applies: Homo sapiens, in the assay text read “doxorubicin” for “vinblastine”.
Data set [27] deals with T1, ATP-dependent translocase ABCB1. Nature of the data set: Inhibition of VP-induced ATPase activity in human P-gp membrane in presence of verapamil. It is filed as functional, cell membranes. On the set-up: scale not given: the % may be the effect or the level left.
Data set [28] deals with P388/ADR. Put plainly: Reversal potency of daunorubicin resistance in P388 ADR cells by MTS assay. The settings on record: Mus musculus. It is filed as functional, cell-based. Summed up:
as §5

Data set [29] relates to MDA-MB-435. Nature of the data set: Effect on P-gp-mediated drug efflux in MDA435/LCC6 cells assessed as intracellular DOX accumulation. Format: functional, cell-based. The following applies: Homo sapiens. Summed up:
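Confluent MDA435/LCC6 parent and MDR cells were preincubated with modulator in fresh DMEM for 30 min at 37 °C (range 0–20 µM; 0.05% DMSO control). DOX at 20 µM final was added for 2 h at 37 °C. Cells were trypsinised, washed three times in cold PBS, lysed in 0.3 N HCl/50% ethanol, sonicated and centrifuged. Supernatant DOX fluorescence was read (ex 470, em 585 nm); three independent experiments.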

Two compounds from ChEMBL document CHEMBL1137344, “Flavonoid dimers as bivalent modulators for P-glycoprotein-based multidrug resistance: synthetic apigenin homodimers linked with defined-length poly(ethylene glycol) spacers increase drug retention and enhance chemosensitivity in resistant cancer cells” (J Med Chem, 2006) can be followed below.

The source made the active and inactive calls. The calls are words filed in the database; no cut-off is given here.

T1 sequence (P08183 whole entry): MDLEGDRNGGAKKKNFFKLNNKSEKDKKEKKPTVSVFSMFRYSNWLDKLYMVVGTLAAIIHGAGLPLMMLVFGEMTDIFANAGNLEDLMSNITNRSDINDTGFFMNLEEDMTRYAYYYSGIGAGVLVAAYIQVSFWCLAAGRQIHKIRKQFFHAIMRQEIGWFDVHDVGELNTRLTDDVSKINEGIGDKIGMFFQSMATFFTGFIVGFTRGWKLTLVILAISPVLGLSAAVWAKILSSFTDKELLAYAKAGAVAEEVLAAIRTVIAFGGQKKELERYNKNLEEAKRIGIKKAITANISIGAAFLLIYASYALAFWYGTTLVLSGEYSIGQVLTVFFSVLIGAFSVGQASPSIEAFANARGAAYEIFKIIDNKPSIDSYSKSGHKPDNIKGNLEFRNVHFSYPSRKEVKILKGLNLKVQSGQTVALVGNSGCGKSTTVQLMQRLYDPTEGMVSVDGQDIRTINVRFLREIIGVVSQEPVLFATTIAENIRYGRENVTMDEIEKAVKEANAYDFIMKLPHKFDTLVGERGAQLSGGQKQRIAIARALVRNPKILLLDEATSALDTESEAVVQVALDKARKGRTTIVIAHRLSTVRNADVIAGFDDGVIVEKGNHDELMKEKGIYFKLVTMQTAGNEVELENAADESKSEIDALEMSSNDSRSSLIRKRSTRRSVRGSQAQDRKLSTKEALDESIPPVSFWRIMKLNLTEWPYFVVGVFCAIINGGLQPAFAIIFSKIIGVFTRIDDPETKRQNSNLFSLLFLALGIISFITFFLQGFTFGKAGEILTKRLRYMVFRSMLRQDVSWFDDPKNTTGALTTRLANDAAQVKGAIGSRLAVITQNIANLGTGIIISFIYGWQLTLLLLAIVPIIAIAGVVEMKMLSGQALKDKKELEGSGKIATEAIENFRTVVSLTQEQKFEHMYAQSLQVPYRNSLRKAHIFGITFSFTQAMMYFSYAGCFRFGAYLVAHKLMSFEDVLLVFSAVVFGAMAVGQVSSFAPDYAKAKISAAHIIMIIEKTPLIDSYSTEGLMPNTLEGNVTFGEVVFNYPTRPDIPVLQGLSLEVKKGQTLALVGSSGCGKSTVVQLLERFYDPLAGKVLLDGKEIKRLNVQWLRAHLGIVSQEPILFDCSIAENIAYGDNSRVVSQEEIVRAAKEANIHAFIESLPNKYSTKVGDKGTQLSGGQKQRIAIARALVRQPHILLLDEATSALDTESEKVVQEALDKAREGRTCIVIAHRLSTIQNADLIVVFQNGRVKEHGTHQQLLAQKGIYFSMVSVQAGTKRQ

In the case of `COc1cccc2c1C(=O)c1c(O)c3c(c(O)c1C2=O)C[C@@](O)(C(C)=O)C[C@@H]3O[C@H]1C[C@H](N)[C@H](O)[C@H](C)O1` [DAUNORUBICIN], the results for the “Ratio IC50” value in data set [1], in data set [4] and in data set [10] were 7.6, 20 and 53, respectively. Moreover, the half-maximal inhibitory concentration (IC50) was 129 nM in data set [2]; 79 nM in data set [3]; 25 nM in [5]; 2110 nM in [6]; 40 nM in [7]; 106 nM in [8]. Further, the IC50 in [9] turned out to be 977 nM.
For `O=c1cc(-c2ccc(OCCOCCOCCOCCOc3ccc(-c4cc(=O)c5c(O)cc(O)cc5o4)cc3)cc2)oc2cc(O)cc(O)c12`, the Activity in [11] was 7.4; in [17], 5.8; in data set [18], 3.3; in data set [19], 17%; in data set [23], “Dose-dependent effect”; in data set [25], “Dose-dependent effect”. Also, in data set [27], the Activity came to 17%. For the same compound, the IC50 came out at 150 nM in [12]; 100 nM in data set [15]; 150 nM in data set [16]; 0.36 nM in data set [23]; 4.4 nM in data set [24]; 100 nM in [28]. Besides, the result in [13], in [14], in [20], in [21], in data set [22] and in data set [29] was inactive. For the same compound, the EC50 in data set [24] was 900 nM. Also, the IC60 in data set [26] turned out to be 0.73 µM.

As a reminder, the IC50 is the concentration at which inhibition is half-maximal. In general, EC50 refers to the concentration giving half of the maximal effect.
